Laboratory results from ChEMBL document CHEMBL4513216, “Probing the Open Global Health Chemical Diversity Library for Multistage-Active Starting Points for Next-Generation Antimalarials” (ACS Infect Dis, 2020).

Test: Toxicity liver stage against HepG2, at 10uM
Type: cell-based
Set-up: test concentration 10 uM, cell line HepG2-A16-CD81EGFP
Details: human, HepG2-A16-CD81EGFP cells; read-out: INHIBITION
Procedure, shortened: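 Uninfected HepG2-A16-CD81EGFP cells, 3 × 10^3 per well, 1536-well, plated on prespotted compound at 10 μM final, parasite-free screening media added to match infected plates; puromycin 10 μM positive, DMSO 0.5% negative; run in parallel with 48 h PbLuc assay at 37 °C, 5% CO2; viability by CellTiter-Glo luminescence, normalized to controls.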

Structure (SMILES): Cc1nc(C)c(CN2CCOC[C@H](Oc3cnccn3)C2)s1
- cytotoxicity at 10 µM: -5.33%

Structure (SMILES): CN1CCN2C(=O)N(C3CCOCC3)C[C@H]2C1
- cytotoxicity at 10 µM: 0.523%

Structure (SMILES): O=C(c1ccccn1)N1C[C@@H]2OCC(=O)N(CC3CCCCC3)[C@@H]2C1
- cytotoxicity at 10 µM: -2.86%

Structure (SMILES): CC(=O)N1CCN(CCNC(=O)c2nc3ccccc3c(=O)[nH]2)CC1
- cytotoxicity at 10 µM: 6.45%

Structure (SMILES): O=C(Cc1ccc(Cl)s1)Nc1ccc2c(c1)C(=O)NC2=O
- cytotoxicity at 10 µM: -7.19%

Structure (SMILES): O=C1CN(C(=O)c2nnn(-c3ccc(C(F)(F)F)cc3)n2)CCN1
- cytotoxicity at 10 µM: -2.77%

Structure (SMILES): CCN1CCNC(=O)C12CCN(S(=O)(=O)c1ccccc1)CC2
- cytotoxicity at 10 µM: 0.464%

Structure (SMILES): CC(=O)N1CCC2(CC1)CN(C(=O)c1cccc3[nH]ccc13)CCO2
- cytotoxicity at 10 µM: -149%

Structure (SMILES): COCCn1ccc(=O)c(OCC(=O)Nc2ccccc2)c1C
- cytotoxicity at 10 µM: 3.72%

Structure (SMILES): CCCc1cc(C(=O)Nc2nc(SC)ns2)n(C)n1
- cytotoxicity at 10 µM: 8.49%

Structure (SMILES): O=C(c1cc2c(s1)CCC2)N1CCCC(c2cnccn2)C1 (configuration not stated)
- cytotoxicity at 10 µM: -1.67%

Structure (SMILES): CCc1c(C)noc1-c1cnc(NC2CC2)nc1-c1cnc(C)cn1
- cytotoxicity at 10 µM: -29%

Structure (SMILES): Brc1cccc(-c2noc(C3COCCO3)n2)c1 (configuration not stated)
- cytotoxicity at 10 µM: 8.71%

Structure (SMILES): Cc1csc(-c2ccc(NC(=O)N3CCOCC3)cc2)n1
- cytotoxicity at 10 µM: -9.2%

Structure (SMILES): NC(=O)C1Cc2ccccc2CN1CCC(=O)N1CCc2ccccc21 (configuration not stated)
- cytotoxicity at 10 µM: -4.23%

Structure (SMILES): Cn1cc(N2CCN(c3ccc(C#N)cc3F)CC2=O)cn1
- cytotoxicity at 10 µM: -2.14%

Structure (SMILES): CC(C)(C)NC(=O)c1cnc2n1CCCC2
- cytotoxicity at 10 µM: -3.32%

Structure (SMILES): CN(Cc1cc(Br)cn1C)C(=O)Cc1cccnc1
- cytotoxicity at 10 µM: -4.18%

Structure (SMILES): Cc1cnn(CCNCC(=O)Nc2ccc(Cl)cn2)c1
- cytotoxicity at 10 µM: 1.93%

Structure (SMILES): O=C(c1coc(-c2ccccc2)n1)N1CCCCC1
- cytotoxicity at 10 µM: 11.2%

Structure (SMILES): N#Cc1cccc(OCc2ccoc2C(=O)N2CCCCC2)c1
- cytotoxicity at 10 µM: -6.57%

Structure (SMILES): CCN(Cc1ccco1)C(C)c1nc(C)no1 (configuration not stated)
- cytotoxicity at 10 µM: -10.1%

Structure (SMILES): COc1ccnc(NC(Cc2ccccc2)C(N)=O)n1 (configuration not stated)
- cytotoxicity at 10 µM: 20.7%

Structure (SMILES): O=C(CS(=O)(=O)c1ccc(Cl)cc1)NC1CCCc2ccccc21 (configuration not stated)
- cytotoxicity at 10 µM: 1.03%

Structure (SMILES): Cc1cc(NCc2csc(-c3ccsc3)n2)no1
- cytotoxicity at 10 µM: -0.912%

Structure (SMILES): CCn1cnnc1C1CCN(C(=O)CC(C)n2cccc2)CC1 (configuration not stated)
- cytotoxicity at 10 µM: -1.49%

Structure (SMILES): CCC(C)NC(=O)c1ccc(CNC(=O)CC(C)(C)C)cc1 (configuration not stated)
- cytotoxicity at 10 µM: 10%

Structure (SMILES): CCc1nsc(N2CCN(CC(=O)Nc3c(C)n[nH]c3C)CC2)n1
- cytotoxicity at 10 µM: -3.63%

Structure (SMILES): CCCOc1cccc(NC(=O)NC2CCc3nc(C)nn3C2)c1 (configuration not stated)
- cytotoxicity at 10 µM: -1.65%

Structure (SMILES): NC(=O)CN1CCCN(C(=O)c2ccn(-c3ccc(F)cc3)n2)CC1
- cytotoxicity at 10 µM: -5.69%

Structure (SMILES): O=C(CSc1ccc2c(c1)OCCO2)NS(=O)(=O)c1ccccc1
- cytotoxicity at 10 µM: -2.56%

Structure (SMILES): CC1CCCN(C(=O)CCNS(=O)(=O)c2cccnc2)C1 (configuration not stated)
- cytotoxicity at 10 µM: -11%

Structure (SMILES): COc1ccc(NC(=O)CSc2nc(C)c(C)c(C)c2C#N)cn1
- cytotoxicity at 10 µM: -0.82%

Structure (SMILES): CCN1CCN(CCC(=O)NC2CC(c3cccc(Cl)c3)C2)CC1 (configuration not stated)
- cytotoxicity at 10 µM: -7.37%

Structure (SMILES): Cc1sc2nc(SC(C)c3nc(C(C)(C)C)no3)nc(N)c2c1C (configuration not stated)
- cytotoxicity at 10 µM: -1.13%

Structure (SMILES): CN(CC1CCC1)C(=O)c1ccc(-c2nc(C3CC3)n[nH]2)cc1
- cytotoxicity at 10 µM: -3.26%

Structure (SMILES): O=C1NC(c2cnc(C3CCC3)s2)Nc2ccccc21 (configuration not stated)
- cytotoxicity at 10 µM: -3.95%

Structure (SMILES): O=C(CC1CCCO1)Nc1ccc2c(ccn2CCN2CCOCC2)c1 (configuration not stated)
- cytotoxicity at 10 µM: 2.55%

Structure (SMILES): O=C(c1ccnc(NC2CC2)c1)N1CCCC1c1cccc(Br)c1 (configuration not stated)
- cytotoxicity at 10 µM: -6.58%

Structure (SMILES): CN(CCc1cccs1)C(=O)Nc1cccc(S(C)(=O)=O)c1
- cytotoxicity at 10 µM: -8.77%

Structure (SMILES): CC(C)C(C)(O)CNC(=O)Nc1ccccn1 (configuration not stated)
- cytotoxicity at 10 µM: 4.77%

Structure (SMILES): CCCC(Cn1cnc(-c2ccccc2)c1-c1cncn1CC)N(C)C (configuration not stated)
- cytotoxicity at 10 µM: 7.59%

Structure (SMILES): c1cc(-c2cc(C3CCN(Cc4cncnc4)C3)ccn2)ccn1 (configuration not stated)
- cytotoxicity at 10 µM: -0.969%

Structure (SMILES): CSCCC(=O)N1CCc2c(ncnc2N2CCOCC2)C1
- cytotoxicity at 10 µM: -4.88%

Structure (SMILES): CN1CCN(CCn2cnc3c(F)cccc3c2=O)CC1
- cytotoxicity at 10 µM: -1.67%

Structure (SMILES): O=C(c1cnccn1)N1CCCC(Cn2cc(C3CC3)nn2)C1 (configuration not stated)
- cytotoxicity at 10 µM: -5.9%

Structure (SMILES): Cc1cc(C(=O)NCCc2cn3nc(C)sc3n2)c(C)o1
- cytotoxicity at 10 µM: 5.68%

Structure (SMILES): COc1ccccc1Oc1ncccc1CNC(=O)C(C)CN (configuration not stated)
- cytotoxicity at 10 µM: 0.884%

Structure (SMILES): COc1cccc(-n2cc(-c3ccnc(N[C@@H](CO)C(C)C)n3)cn2)c1
- cytotoxicity at 10 µM: -1.15%

Structure (SMILES): CCc1ccc2nc(C)cc(C(=O)N[C@@H]3CNC[C@H]3O)c2c1
- cytotoxicity at 10 µM: -11%

Structure (SMILES): O=C(c1cc(-c2ccco2)nc2c(Cl)cccc12)N1CCS(=O)(=O)CC1
- cytotoxicity at 10 µM: -1.99%

Structure (SMILES): COCc1noc(-c2ccc(N(C)Cc3nccs3)nc2)n1
- cytotoxicity at 10 µM: -1.57%

Structure (SMILES): CCn1c(C2CCCN(Cc3cc(F)ccc3OC)C2)nn(C)c1=O (configuration not stated)
- cytotoxicity at 10 µM: -4.12%

Structure (SMILES): O=C(Nc1cnn(CC(=O)N2CCCCO2)c1)c1ccccn1
- cytotoxicity at 10 µM: -0.0294%

Structure (SMILES): Cc1nc(C(C)C)sc1C(=O)N(C)CCCc1cnn(C)c1
- cytotoxicity at 10 µM: -4.6%

Structure (SMILES): CCc1nc(C)c(CN2CCCC(c3nn(C)c(=O)n3CC)C2)[nH]1 (configuration not stated)
- cytotoxicity at 10 µM: -7.77%

Structure (SMILES): Cc1ccc2c(c1)c(CNC(=O)C1CCN(CC(N)=O)CC1)nn2C
- cytotoxicity at 10 µM: -3.17%

Structure (SMILES): CCN(C)CC(C)Cn1cnc(-c2ccccc2)c1C (configuration not stated)
- cytotoxicity at 10 µM: -3.06%

Structure (SMILES): CN(Cc1ccco1)C(=O)[C@@]12CNC[C@@H]1CN(C1CCCC1)C2
- cytotoxicity at 10 µM: 3.75%

Structure (SMILES): CN(CCC(O)c1ccccc1)c1cc(N2CCOCC2)ncn1 (configuration not stated)
- cytotoxicity at 10 µM: -148%

Structure (SMILES): COc1ccccc1[C@@H]1CN(Cc2cnn(C)c2C)C[C@H]1C(=O)O
- cytotoxicity at 10 µM: -3.53%

Structure (SMILES): CC(C)(C)n1cc(C2=CCN(CCNC(=O)c3ccccc3)CC2)cn1
- cytotoxicity at 10 µM: -0.262%

Structure (SMILES): COc1ncccc1-c1nc(-c2ccccn2)nn1C1CCS(=O)(=O)C1 (configuration not stated)
- cytotoxicity at 10 µM: -6.1%

Structure (SMILES): Fc1cnccc1CN1CCC2(CCNCC2)C1
- cytotoxicity at 10 µM: -123%

Structure (SMILES): CC(C)Cc1cc(CNC(=O)C2CCCN(Cc3ccco3)C2)no1 (configuration not stated)
- cytotoxicity at 10 µM: 3.11%

Structure (SMILES): O=C(Nc1cccc(-c2cscn2)c1)N1CCC2(CC1)CC(O)CO2 (configuration not stated)
- cytotoxicity at 10 µM: -3.13%

Structure (SMILES): O=C(CS(=O)(=O)Cc1ccc(F)cc1)NC1CCCCNC1=O (configuration not stated)
- cytotoxicity at 10 µM: -0.252%

Structure (SMILES): Fc1ccc(-c2nnc(CN3CCCC(Cn4cncn4)C3)o2)cc1 (configuration not stated)
- cytotoxicity at 10 µM: -4.87%

Structure (SMILES): Cc1nc(-c2ccc(Cl)s2)sc1C(=O)NCCCC(N)=O
- cytotoxicity at 10 µM: -5.6%

Structure (SMILES): COc1c(C2CCCN2CC(=O)Nc2cc(C)on2)c(C)nn1C (configuration not stated)
- cytotoxicity at 10 µM: -1.19%

Structure (SMILES): COCCc1noc(CN2CCOC(Cn3cc(C)cn3)C2)n1 (configuration not stated)
- cytotoxicity at 10 µM: -4.18%

Structure (SMILES): Cc1ccc(CN2C[C@H](OCCN(C)C)[C@H]3OCCC[C@H]32)o1
- cytotoxicity at 10 µM: -146%

Structure (SMILES): COc1cccc(CC(=O)N2CCN(C)c3ncccc3C2)c1
- cytotoxicity at 10 µM: 2.33%

Structure (SMILES): CCN1CCN(C)C2(CCN(Cc3ccc(C)o3)CC2)C1=O
- cytotoxicity at 10 µM: -7.1%

Structure (SMILES): Cn1c2c(ccc1=O)CCN(Cc1ccoc1)CC2
- cytotoxicity at 10 µM: -153%

Structure (SMILES): O=C(Nc1cccc(C(=O)OCC2CCCN2)c1)c1ccoc1 (configuration not stated)
- cytotoxicity at 10 µM: -3.06%

Structure (SMILES): COCc1nn(CC2CC2)c2c1CN(Cc1cccs1)CC2
- cytotoxicity at 10 µM: 0.994%

Structure (SMILES): CCc1ccc(NS(=O)(=O)C=c2[nH]c(=O)n3cccc3c2=O)cc1
- cytotoxicity at 10 µM: 8.45%

Structure (SMILES): Cc1nc(C)c(CC(=O)N2C[C@@H]3CC[C@H]2CN(c2cnccn2)C3)s1
- cytotoxicity at 10 µM: 10.1%

Structure (SMILES): CC(C)c1cc(C(=O)N2C[C@@H]3CC[C@H]2CN(Cc2cscn2)C3)no1
- cytotoxicity at 10 µM: 1.27%

Structure (SMILES): CNc1nc2cn(-c3cccc(OC)c3)c(=O)c-2c[nH]1
- cytotoxicity at 10 µM: 6.04%

Structure (SMILES): CCCn1nccc1NC(=O)CN1CCCC1Cn1nc(C)nc1C (configuration not stated)
- cytotoxicity at 10 µM: -6.84%
